This passage reports inhibition in vivo and Swelling results from ChEMBL document CHEMBL1126267, “A novel synthesis and potent antiinflammatory activity of 4-hydroxy-2(1H)-oxo-1-phenyl-1,8-naphthyridine-3-carboxamides” (1992).

Common to all, as to assay type: functional
Holding throughout (conditions): route oral

For experiment [1], the system named is Rattus norvegicus. The experiment can be described thus: Inhibition of carrageenan-induced rat's paw edema (CPE) after peroral administration of 100 mg/kg dose. The gist of the method:
(§1)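 Male Wistar rats (about 150 g) were dosed orally with compound suspended in 5% arabic gum, 1 h before a subplantar hind-paw injection of 0.1 mL saline. The irritant was 1% zymosan for 33 or 1% λ-carrageenin for 34. Paw volume was measured by plethysmograph before dosing and at 4 h (zymosan) or 3 h (carrageenin). Swelling is relative to initial volume, as mean ± SEM. % inhibition is versus the control group's mean swelling.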
A general note: Carrageenan injected into the paw causes an acute inflammation.

Experiment [2] deals with Rattus norvegicus. Kind of experiment: Inhibition of Zymosan-induced rat's paw edema(ZPE) after peroral administration of 100 mg/kg dose. The gist of the method:
as §1

For experiment [3], the system named is Rattus norvegicus. The experiment can be described thus: Antiinflammatory activity on Carrageenan rat's paw edema(CPE) after peroral administration of 100 mg/kg dose with control swelling of 64.2%.
Experiment [4] relates to Rattus norvegicus. Kind of experiment: Antiinflammatory activity on Zymosan-induced rat's paw edema(ZPE) after peroral administration of 100 mg/kg dose with control swelling of 71.7%. The gist of the method:
(§2)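 Male Wistar rats weighing about 150 g were dosed orally with compound suspended in 5% arabic gum. 1 h later, 1% zymosan in 0.1 mL saline was injected subplantarly into the hind paw. Paw volume was measured by plethysmograph before dosing and 4 h after zymosan, with edema as the volume difference. Inhibition % was derived from mean swelling versus the control group.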

Experiment [5] concerns Rattus norvegicus. The experiment can be described thus: Compound was tested for the inhibition of rat reversed passive Arthus pleurisy after peroral administration of 100 mg/kg dose at 1.59+/-0.13*10e6 no of cells with 2.17*10e6 cells of control. The gist of the method:
(§3)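 Male Wistar rats (about 250 g) were given compound orally before the antiserum. Under ether anesthesia, 0.2 mL rabbit anti-egg albumin antiserum was injected intrapleurally. After 30 min, egg albumin (15 mg/100 g body weight in 0.1 mL saline) was given iv. Rats were killed 4.5 h later and the thoracic cavity was rinsed with 5 mL saline. Exudate volume and infiltrated cell number were measured, with inhibition % versus controls as mean ± SEM.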

The subject of experiment [6] is Rattus norvegicus. Kind of experiment: Compound was tested for the inhibition of rat reversed passive Arthus pleurisy after peroral administration of 100 mg/kg dose at 0.37 mL of exudate volume with 0.46 mL of control (injected intrapleurally). The gist of the method: as §3
Experiment [7] deals with Rattus norvegicus. Kind of experiment: Compound was tested for the inhibition of rat reversed passive Arthus pleurisy after peroral administration of 100 mg/kg dose at 4.35*10e6 no of cells with 3.62*10e6 cells of control. In short, it runs like this: (§4)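 Male Wistar rats (about 250 g) under ether received 0.2 mL rabbit anti-egg-albumin antiserum intrapleurally. Thirty min later they got 15 mg EA/100 g body weight in 0.1 mL saline iv. Compounds were given orally beforehand. Rats were killed 4.5 h after induction and the thoracic cavity rinsed with 5 mL saline. Exudate volume and infiltrated cell count were read as mean ± SE. % inhibition is versus control.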

Experiment [8] relates to Rattus norvegicus. Kind of experiment: Compound was tested for the inhibition of rat reversed passive Arthus pleurisy after peroral administration of 100 mg/kg dose at 0.94 mL of exudate volume with 0.86 mL of control (injected intrapleurally). The gist of the method:
as §3

Experiment [9] relates to Rattus norvegicus. Kind of experiment: Antiinflammatory activity on Carrageenan rat's paw edema(CPE) after peroral administration of 100 mg/kg dose with control swelling of 68.1%.
The subject of experiment [10] is Rattus norvegicus. Kind of experiment: Antiinflammatory activity on Zymosan-induced rat's paw edema(ZPE) after peroral administration of 100 mg/kg dose with control swelling of 62.8%. In short, it runs like this:
as §2

The test system of experiment [11] is Rattus norvegicus. The experiment can be described thus: Compound was tested for the inhibition of rat reversed passive Arthus pleurisy after peroral administration of 100 mg/kg dose at 0.65 mL of exudate volume with 0.84 mL of control (injected intrapleurally). The gist of the method: as §3
Experiment [12] has as its system Rattus norvegicus. The experiment can be described thus: Compound was tested for the inhibition of rat reversed passive Arthus pleurisy after peroral administration of 100 mg/kg dose at 4.66*10e6 no of cells with 5.72*10e6 cells of control. In short, it runs like this:
as §4

Turning to `O=C(Nc1ccccc1)c1c(O)c2cccnc2n(-c2ccccc2)c1=O`, the inhibition in vivo at 100 mg/kg is -15% with Rattus norvegicus [1] and 4.6% in the experiment with Rattus norvegicus [2]. For the same molecule, the Swelling in the experiment with Rattus norvegicus [3] is on record as 73.8%; in the experiment on Rattus norvegicus [4], 68.4%.

With `O=C(Nc1cnccn1)c1c(O)c2cccnc2n(-c2ccccc2)c1=O`, the inhibition in vivo at 100 mg/kg in the experiment with Rattus norvegicus [1] worked out at 21.2%; in the experiment on Rattus norvegicus [2], 29.6%; in the experiment with Rattus norvegicus [5] it was 26.7%; in the experiment with Rattus norvegicus [6], 24.3%. For the same molecule, the Swelling turned out to be 50.6% with Rattus norvegicus [3] and 50.5% in the experiment with Rattus norvegicus [4].

For `CN(C)CCNC(=O)c1c(O)c2cccnc2n(-c2ccccc2)c1=O`, the inhibition in vivo at 100 mg/kg with Rattus norvegicus [7] was -16.6%; in the experiment on Rattus norvegicus [1], 18.4%; in the experiment on Rattus norvegicus [2] it was 22.6%; in the experiment on Rattus norvegicus [8], -10.4%. In addition, the figures for the Swelling in the experiment with Rattus norvegicus [3] and with Rattus norvegicus [4] were 52.4% and 55.5%, respectively.

For `Cc1ccc(NC(=O)c2c(O)c3cccnc3n(-c3ccccc3)c2=O)cc1`, the inhibition in vivo at 100 mg/kg is 2.2% in the experiment with Rattus norvegicus [1], -3.5% in the experiment with Rattus norvegicus [2], 22.4% in the experiment on Rattus norvegicus [11] and 21.5% with Rattus norvegicus [12]. In addition, the Swelling in the experiment on Rattus norvegicus [9] came out at 66.6%; with Rattus norvegicus [10], 65%.

As to `O=C(Nc1ccccn1)c1c(O)c2cccnc2n(-c2ccccc2)c1=O`, the inhibition in vivo at 100 mg/kg was 14.6% in the experiment with Rattus norvegicus [1] and -13.5% in the experiment on Rattus norvegicus [2]. Besides, the Swelling with Rattus norvegicus [3] is 54.8%; in the experiment on Rattus norvegicus [4], 81.4%.

As a reminder, the inhibition in vivo is the drop in the measured response relative to a control, in per cent.
